Assay results: ChEMBL document CHEMBL2321751, “Optimization of chloronitrobenzamides (CNBs) as therapeutic leads for human African trypanosomiasis (HAT)” (J Med Chem, 2013)
≈ marks a conversion by molar mass, not a printed value.

What was measured:
[1] = system: Trypanosoma brucei brucei; experiment: Antitrypanosomal activity against blood stream stage of Trypanosoma brucei brucei after 48 hrs by Cell Titre Glo assay; assay type: functional, organism-based
Procedure, shortened: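 Culture-adapted parasites were grown in HMI-9 with 10% heat-inactivated FBS, 10% Serum Plus and penicillin/streptomycin to 1 × 10⁶ cells/mL, then diluted to 1 × 10⁴ cells/mL. DMSO dilution series were pin-transferred and plates held 48 h at 37 °C in 5% CO2. After 30 min at room temperature, CellTiter-Glo was added and luminescence read after 8 min.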

[2] = system: Trypanosoma brucei gambiense; experiment: Antitrypanosomal activity against Trypanosoma brucei gambiense KO48 after 70 hrs by Alamar Blue assay; assay type: functional, organism-based; conditions: KO48, 70 h
Procedure, shortened: (§1)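 T. b. gambiense strains were grown in HMI-9 with 15% heat-inactivated FBS and 5% human serum. 10000 trypanosomes per well were seeded into serial drug dilutions and held 70 h at 37 °C in humidified 5% CO2. Resazurin was then added for a further 4–6 h, and fluorescence was read (ex 536/em 588 nm). IC50 was taken by linear regression from sigmoidal dose-inhibition curves.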

[3] = system: Trypanosoma brucei rhodesiense; experiment: Antitrypanosomal activity against bloodstream forms of wild type Trypanosoma brucei rhodesiense STIB900 after 70 hrs by Alamar Blue assay; assay type: functional, organism-based; conditions: STIB900, 70 h
Procedure, shortened: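 T. b. rhodesiense STIB 900 was cultured in MEM with Earle's salts and Baltz supplements (0.2 mM 2-mercaptoethanol, 1 mM Na-pyruvate, 0.5 mM hypoxanthine, 15% heat-inactivated horse serum). 2000 bloodstream forms per well were exposed to serial drug dilutions for 70 h at 37 °C in humidified 5% CO2. Resazurin followed for 2–4 h, read by fluorescence (ex 536/em 588 nm). IC50 came from sigmoidal curves by linear regression.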

[4] = system: Trypanosoma brucei gambiense; experiment: Antitrypanosomal activity against Trypanosoma brucei gambiense DAL 898R after 70 hrs by Alamar Blue assay; assay type: functional, organism-based; procedure, shortened: as §1
[5] = system: Trypanosoma brucei gambiense; experiment: Antitrypanosomal activity against Trypanosoma brucei gambiense STIB930 after 70 hrs by Alamar Blue assay; assay type: functional, organism-based; conditions: STIB930, 70 h; procedure, shortened: as §1
[6] = system: HepG2; experiment: Cytotoxicity against human HepG2 cells after 72 hrs by Cell Titre Glo assay; assay type: cell-based; conditions: HepG2, 72 h
Procedure, shortened: (§2)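 Human cells grown to 80% confluence were plated in 384-well format and received compound dilutions by pin tool. After 72 h at 37 °C in 5% CO2, viability was measured by CellTiter-Glo luminescence.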

[7] = Kinetic solubility of the compound in PBS buffer at pH 7.4 after 18 hrs by UV spectrophotometric analysis; assay type: physicochemical; conditions: for solubility kinetic at 18 h: PBS buffer, pH 7.4, read-out: Kinetic_solubility
Procedure, shortened: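 Compound from a 10 mM stock was added to PBS pH 7.4 and left 18 h at room temperature. The suspension was filtered, and the filtrate was mixed 1:1 with 1-propanol. Solubility was derived from UV spectrum AUC (250–500 nm) relative to a 1-propanol/PBS reference. Run in triplicate.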

[8] = system: Raji; experiment: Cytotoxicity against human Raji cells after 72 hrs by Cell Titre Glo assay; assay type: cell-based; procedure, shortened: as §2
[9] = Permeability of the compound at pH 7.4 by PAMPA; assay type: ADME; conditions: for Papp: PAMPA, read-out: permeability
Procedure, shortened: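 Compound (10 mM DMSO stock) was diluted in system solution buffer pH 7.4 and placed in the donor chamber of a PAMPA sandwich whose membrane was coated with GIT lipid. Acceptor buffer filled the acceptor chamber, and the assembly was stirred for 30 min. Donor and acceptor UV spectra (250–500 nm) were compared with a reference to give the permeability coefficient. Run in triplicate.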

[10] = system: BJ; experiment: Cytotoxicity against human BJ cells after 72 hrs by Cell Titre Glo assay; assay type: cell-based; procedure, shortened: as §2
[11] = system: HEK293; experiment: Cytotoxicity against HEK293 cells after 72 hrs by Cell Titre Glo assay; assay type: cell-based; conditions: Homo sapiens, HEK293, 72 h; procedure, shortened: as §2
[12] = system: Trypanosoma brucei brucei; experiment: Antitrypanosomal activity against Trypanosoma brucei brucei 221 after 48 hrs by Cell Titre Glo assay; assay type: functional, organism-based; conditions: Trypanosoma brucei, 221, 48 h
Procedure, shortened: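 Bloodstream-form parasites grown in HMI-9 with 10% heat-inactivated FBS, 10% Serum Plus and penicillin/streptomycin at 37 °C, 5% CO₂, to 1 × 10⁶ cells/mL. Diluted to 1 × 10⁴ cells/mL, then dosed with a DMSO dilution series by pin transfer. Incubated 48 h at 37 °C, 5% CO₂. Viability read by CellTiter-Glo luminescence. EC₅₀ from a variable-slope sigmoidal fit. Mean of six replicates, errors as 95% CI.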

Compound | EC50 [1] | EC50 [6] | EC50 [8] | EC50 [10] | EC50 [11] | EC50 [12] | also measured
O=C(Nc1nc2ccccc2s1)c1cc([N+](=O)[O-])ccc1Cl | 1600 nM | – | – | – | – | – | –
Cc1ccc(-c2nc3cc(Cl)ccc3o2)cc1NC(=O)c1cc([N+](=O)[O-])ccc1Cl | > 33000 nM | – | – | – | – | – | –
O=C(Nc1nc(-c2ccc(F)cc2F)cs1)c1cc([N+](=O)[O-])ccc1Cl | 400 nM | – | – | – | – | – | –
Cc1sc(NC(=O)c2cc([N+](=O)[O-])ccc2Cl)nc1-c1ccccc1 | 540 nM | – | – | – | – | – | –
COc1ccc2nc(NC(=O)c3cc([N+](=O)[O-])ccc3Cl)sc2c1 | 980 nM | – | – | – | – | – | –
O=C(Nc1cc(C(F)(F)F)ccc1Cl)c1cc([N+](=O)[O-])ccc1Cl | 520 nM | – | – | – | – | – | –
Nc1nc(N)nc(Nc2ccc([As]3SCC(CO)S3)cc2)n1 (configuration not stated) [MELARSOPROL] | – | – | – | – | – | – | EC50 [2]: 14 nM; EC50 [3]: 7.2 nM; EC50 [4]: 12 nM; EC50 [5]: 6.7 nM
O=C(Nc1cccc(-c2nc3ncccc3o2)c1)c1cc([N+](=O)[O-])ccc1Cl | 3100 nM | – | – | – | – | – | –
COc1cccc2sc(NC(=O)c3cc([N+](=O)[O-])ccc3Cl)nc12 | 500 nM | – | – | – | – | – | –
O=C(Nc1cc(-c2nc3ccccc3s2)ccc1F)c1cc([N+](=O)[O-])ccc1Cl | – | > 25000 nM | > 25000 nM | > 25000 nM | > 25000 nM | 160 nM | Kinetic_solubility ([7]; buffer, pH 7.4, 18 h, BLD = below limit of detection): BLD; Papp [9]: 191 ×10⁻⁶ cm/s; EC50 [3]: 230 nM; EC50 [5]: 200 nM
O=C(Nc1ccc2oc(-c3ccccc3Cl)nc2c1)c1cc([N+](=O)[O-])ccc1Cl | 2800 nM | – | – | – | – | – | –
O=C(Nc1ccc(F)c(-c2nc3ccccc3s2)c1)c1cc([N+](=O)[O-])ccc1Cl | – | > 25000 nM | > 25000 nM | > 25000 nM | > 25000 nM | 250 nM | solubility kinetic at 18 h [7]: 0.49 µM (≈ 0.21 µg/mL); Papp [9]: 17 ×10⁻⁶ cm/s; EC50 [3]: 69 nM; EC50 [5]: 63 nM
O=C(Nc1nc(-c2ccc(F)cc2)cs1)c1cc([N+](=O)[O-])ccc1Cl | 370 nM | – | – | – | – | – | –
Cc1ccc2nc(NC(=O)c3cc([N+](=O)[O-])ccc3Cl)[nH]c2c1 | > 33000 nM | – | – | – | – | – | –
O=C(Nc1cccc(C(F)(F)F)c1)c1cc([N+](=O)[O-])ccc1Cl | 950 nM | – | – | – | – | – | –
O=C(Nc1ccc2oc(-c3ccccc3Br)nc2c1)c1cc([N+](=O)[O-])ccc1Cl | 4200 nM | – | – | – | – | – | –
O=C(Nc1cccc(Br)c1)c1cc([N+](=O)[O-])ccc1Cl | 1800 nM | – | – | – | – | – | –
O=C(Nc1ccc2oc(-c3ccccc3F)nc2c1)c1cc([N+](=O)[O-])ccc1Cl | 4900 nM | – | – | – | – | – | –
O=C(Nc1ccc(F)c(Cl)c1)c1cc([N+](=O)[O-])ccc1Cl | 950 nM | – | – | – | – | – | –

Compound | EC50 [1] | EC50 [6] | EC50 [8] | EC50 [10] | EC50 [11] | EC50 [12] | also measured
O=C(Nc1ccc([N+](=O)[O-])cc1)c1cc([N+](=O)[O-])ccc1Cl | 1800 nM | – | – | – | – | – | –
O=C(Nc1ccc(-c2nc3ccccc3o2)cc1)c1cc([N+](=O)[O-])ccc1Cl | 6100 nM | – | – | – | – | – | –
O=C(Nc1nc2ccc(Cl)cc2s1)c1cc([N+](=O)[O-])ccc1Cl | – | > 27000 nM | > 27000 nM | > 27000 nM | > 27000 nM | 8100 nM | solubility kinetic at 18 h [7]: 1.2 µM (≈ 0.442 µg/mL); Papp [9]: 138 ×10⁻⁶ cm/s
COC(=O)C1CCN(c2cc(Cl)c(C(=O)Nc3cc(-c4nc5ccccc5s4)ccc3OC)cc2[N+](=O)[O-])CC1 | – | > 25000 nM | > 25000 nM | > 25000 nM | > 25000 nM | 720 nM | solubility kinetic at 18 h [7]: 0.17 µM (≈ 0.0988 µg/mL); Papp [9]: < 1 ×10⁻⁶ cm/s
COc1ccc(-c2nc3ccccc3s2)cc1NC(=O)c1cc([N+](=O)[O-])c(N2CCN(C)CC2)cc1Cl | – | > 25000 nM | > 25000 nM | > 25000 nM | > 25000 nM | 140 nM | solubility kinetic at 18 h [7]: 0.5 µM (≈ 0.269 µg/mL); Papp [9]: 676 ×10⁻⁶ cm/s; EC50 [3]: 170 nM; EC50 [5]: 73 nM
Cc1ccc2nc(NC(=O)c3cc([N+](=O)[O-])ccc3Cl)sc2c1 | 1100 nM | – | – | – | – | – | –
COc1cc(Cl)c(C(=O)Nc2cccc(-c3nc4ccccc4s3)c2)cc1[N+](=O)[O-] | – | > 25000 nM | > 25000 nM | > 25000 nM | > 25000 nM | 330 nM | solubility kinetic at 18 h [7]: 0.01 µM (≈ 0.0044 µg/mL); Papp [9]: 12 ×10⁻⁶ cm/s
N=C(N)c1ccc(OCCCCCOc2ccc(C(=N)N)cc2)cc1 [PENTAMIDINE] | – | – | – | – | – | 12 nM | EC50 [2]: 51 nM; EC50 [3]: 0.6 nM; EC50 [4]: 0.9 nM; EC50 [5]: 0.7 nM
O=C(Nc1ccc(-c2nc3ccccc3[nH]2)cc1)c1cc([N+](=O)[O-])ccc1Cl | 4100 nM | – | – | – | – | – | –
O=C(Nc1cccc(-c2nc3ccccc3s2)c1)c1cc([N+](=O)[O-])c(O)cc1Cl | – | > 25000 nM | > 25000 nM | > 25000 nM | > 25000 nM | > 33000 nM | solubility kinetic at 18 h [7]: 2.2 µM (≈ 0.937 µg/mL); Papp [9]: 307 ×10⁻⁶ cm/s
O=C(Nc1ccc(-c2ccccc2)cc1)c1cc([N+](=O)[O-])ccc1Cl | – | > 27000 nM | > 27000 nM | > 27000 nM | > 27000 nM | 1900 nM | solubility kinetic at 18 h [7]: 0.12 µM (≈ 0.0423 µg/mL); Papp [9]: 26 ×10⁻⁶ cm/s
O=C(Nc1ccc(F)c(-c2nc3ccccc3o2)c1)c1cc([N+](=O)[O-])ccc1Cl | – | > 25000 nM | > 25000 nM | > 25000 nM | > 25000 nM | 170 nM | solubility kinetic at 18 h [7]: 0.27 µM (≈ 0.111 µg/mL); Papp [9]: 366 ×10⁻⁶ cm/s
O=C(Nc1ccc2oc(-c3ccccc3)nc2c1)c1cc([N+](=O)[O-])ccc1Cl | 6100 nM | – | – | – | – | – | –
Cc1ccc(-c2csc(NC(=O)c3cc([N+](=O)[O-])ccc3Cl)n2)cc1 | 1200 nM | – | – | – | – | – | –
Cc1ccc(-c2nc3ccccc3s2)cc1NC(=O)c1cc([N+](=O)[O-])c(N(C)C)cc1Cl | – | > 25000 nM | > 25000 nM | > 25000 nM | > 25000 nM | 470 nM | solubility kinetic at 18 h [7]: 0.03 µM (≈ 0.014 µg/mL); Papp [9]: < 1 ×10⁻⁶ cm/s
O=C(Nc1ccc(O)c(-c2nc3ccccc3s2)c1)c1cc([N+](=O)[O-])ccc1Cl | – | > 25000 nM | > 25000 nM | > 25000 nM | > 25000 nM | > 33000 nM | solubility kinetic at 18 h [7]: 0.023 µM (≈ 0.00979 µg/mL); permeability ([9]; pampa, BLD = below limit of detection): BLD
COc1ccc(OC)c(-c2csc(NC(=O)c3cc([N+](=O)[O-])ccc3Cl)n2)c1 | 2100 nM | – | – | – | – | – | –
O=C(O)COc1cc(Cl)c(C(=O)Nc2cccc(-c3nc4ccccc4s3)c2)cc1[N+](=O)[O-] | – | > 25000 nM | > 25000 nM | > 25000 nM | > 25000 nM | 800 nM | solubility kinetic at 18 h [7]: 6.7 µM (≈ 3.24 µg/mL); Papp [9]: < 1 ×10⁻⁶ cm/s
